Test system: Fibroblast
Test: Multiplex assay against human fibroblast
Format: toxicity, cell-based
In short: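 Tubulin, mitochondrial-mass and membrane-permeability phenotypes are per cents of healthy-nucleus cells. Cells were gated by CellPathfinder machine learning into Hoechst high-intensity objects or normal cells, normal cells into healthy, pyknosed or fragmented nuclei, and pyknosed cells into mitotic or apoptotic. Before that, live cells stained at seeding with Hoechst33342, BioTracker Green Microtubule Cytoskeleton Dye, MitoTracker Red and Annexin V Alexa Fluor 680 were imaged on a CQ1 microscope at 37°C and 5% CO2 after compound addition.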

[1] = 12 h, 1 µM, compound concentration 1 uM, replicate 1
[2] = 12 h, 1 µM, compound concentration 1 uM, replicate 2
[3] = 12 h, 10 µM, compound concentration 10 uM, replicate 1
[4] = 12 h, 10 µM, compound concentration 10 uM, replicate 2
[5] = 24 h, 1 µM, compound concentration 1 uM, replicate 1
[6] = 24 h, 1 µM, compound concentration 1 uM, replicate 2
[7] = 24 h, 10 µM, compound concentration 10 uM, replicate 1
[8] = 24 h, 10 µM, compound concentration 10 uM, replicate 2
[9] = 48 h, 1 µM, compound concentration 1 uM, replicate 1
[10] = 48 h, 1 µM, compound concentration 1 uM, replicate 2
[11] = 48 h, 10 µM, compound concentration 10 uM, replicate 1
[12] = 48 h, 10 µM, compound concentration 10 uM, replicate 2

Question: For Cc1c(CC(=O)O)c2cccnc2n1Cc1ccc(S(C)(=O)=O)cc1C(F)(F)F [FEVIPIPRANT], which “Population Apoptotic (%)” value [1] is on record?
Answer: 44%

Question: What about the “Population Fragmented Nuclei (%)” value [1] of the same compound?
Answer: 22%

Question: And the “Population Healthy Nuclei (%)” value [1]?
Answer: 60%

Question: And the “Population Hoechst High Intensity Objects (%)” value [1]?
Answer: 3%

Question: What about the “Population Membrane Permeable-Phenotype (%)” value [1] of the same compound?
Answer: 1%

Question: What about the “Population Mitochondria Different-Phenotype (%)” value [1] of the same compound?
Answer: 3%

Question: What about the “Population Mitotic Cells (%)” value [1] of the same compound?
Answer: 55%

Question: What about the “Population Normal (%)” value [1] of the same compound?
Answer: 96%

Question: What about the “Population Pyknosed Nuclei (%)” value [1] of the same compound?
Answer: 18%

Question: What about the “Population Tubulin-Different-Phenotype (%)” value [1] of the same compound?
Answer: 20%

Question: What about the “Total Cell Count” value [1] of the same compound?
Answer: 156

Question: What about the “Population Apoptotic (%)” value [2] of the same compound?
Answer: 25%

Question: What about the “Population Fragmented Nuclei (%)” value [2] of the same compound?
Answer: 33%

Question: What about the “Population Healthy Nuclei (%)” value [2] of the same compound?
Answer: 48%

Question: What about the “Population Membrane Permeable-Phenotype (%)” value [2] of the same compound?
Answer: 13%

Question: What about the “Population Mitochondria Different-Phenotype (%)” value [2] of the same compound?
Answer: 12%

Question: What about the “Population Mitotic Cells (%)” value [2] of the same compound?
Answer: 74%

Question: And the “Population Pyknosed Nuclei (%)” value [2]?
Answer: 17%

Question: What about the “Population Tubulin-Different-Phenotype (%)” value [2] of the same compound?
Answer: 56%

Question: And the “Population Apoptotic (%)” value [3]?
Answer: 34%

Question: And the “Population Fragmented Nuclei (%)” value [3]?
Answer: 10%

Question: And the “Population Healthy Nuclei (%)” value [3]?
Answer: 71%

Question: What about the “Population Hoechst High Intensity Objects (%)” value [3] of the same compound?
Answer: 3%

Question: And the “Population Membrane Permeable-Phenotype (%)” value [3]?
Answer: 1%

Question: What about the “Population Mitochondria Different-Phenotype (%)” value [3] of the same compound?
Answer: 4%

Question: What about the “Population Mitotic Cells (%)” value [3] of the same compound?
Answer: 65%

Question: What about the “Population Normal (%)” value [3] of the same compound?
Answer: 96%

Question: What about the “Population Pyknosed Nuclei (%)” value [3] of the same compound?
Answer: 17%

Question: What about the “Population Tubulin-Different-Phenotype (%)” value [3] of the same compound?
Answer: 25%

Question: And the “Total Cell Count” value [3]?
Answer: 132

Question: And the “Population Apoptotic (%)” value [4]?
Answer: 22%

Question: And the “Population Fragmented Nuclei (%)” value [4]?
Answer: 21%

Question: And the “Population Healthy Nuclei (%)” value [4]?
Answer: 54%

Question: And the “Population Hoechst High Intensity Objects (%)” value [4]?
Answer: 5%

Question: And the “Population Membrane Permeable-Phenotype (%)” value [4]?
Answer: 9%

Question: What about the “Population Mitochondria Different-Phenotype (%)” value [4] of the same compound?
Answer: 6%

Question: And the “Population Mitotic Cells (%)” value [4]?
Answer: 77%

Question: And the “Population Normal (%)” value [4]?
Answer: 94%

Question: What about the “Population Pyknosed Nuclei (%)” value [4] of the same compound?
Answer: 23%

Question: And the “Population Tubulin-Different-Phenotype (%)” value [4]?
Answer: 55%

Question: And the “Total Cell Count” value [4]?
Answer: 139

Question: And the “Population Apoptotic (%)” value [5]?
Answer: 55%

Question: What about the “Population Fragmented Nuclei (%)” value [5] of the same compound?
Answer: 14%

Question: What about the “Population Healthy Nuclei (%)” value [5] of the same compound?
Answer: 66%

Question: And the “Population Hoechst High Intensity Objects (%)” value [5]?
Answer: 3%

Question: What about the “Population Membrane Permeable-Phenotype (%)” value [5] of the same compound?
Answer: 1%

Question: And the “Population Mitochondria Different-Phenotype (%)” value [5]?
Answer: 5%

Question: What about the “Population Mitotic Cells (%)” value [5] of the same compound?
Answer: 44%

Question: And the “Population Normal (%)” value [5]?
Answer: 96%

Question: And the “Population Pyknosed Nuclei (%)” value [5]?
Answer: 19%

Question: What about the “Population Tubulin-Different-Phenotype (%)” value [5] of the same compound?
Answer: 23%

Question: What about the “Total Cell Count” value [5] of the same compound?
Answer: 156

Question: And the “Population Apoptotic (%)” value [6]?
Answer: 52%

Question: What about the “Population Fragmented Nuclei (%)” value [6] of the same compound?
Answer: 35%

Question: And the “Population Healthy Nuclei (%)” value [6]?
Answer: 47%

Question: And the “Population Membrane Permeable-Phenotype (%)” value [6]?
Answer: 4%

Question: And the “Population Mitochondria Different-Phenotype (%)” value [6]?
Answer: 8%

Question: And the “Population Mitotic Cells (%)” value [6]?
Answer: 48%

Question: What about the “Population Pyknosed Nuclei (%)” value [6] of the same compound?
Answer: 17%

Question: And the “Population Tubulin-Different-Phenotype (%)” value [6]?
Answer: 50%

Question: And the “Total Cell Count” value [6]?
Answer: 150

Question: What about the “Population Apoptotic (%)” value [7] of the same compound?
Answer: 57%

Question: And the “Population Fragmented Nuclei (%)” value [7]?
Answer: 16%

Question: And the “Population Healthy Nuclei (%)” value [7]?
Answer: 67%

Question: What about the “Population Hoechst High Intensity Objects (%)” value [7] of the same compound?
Answer: 1%

Question: What about the “Population Membrane Permeable-Phenotype (%)” value [7] of the same compound?
Answer: 1%

Question: And the “Population Mitochondria Different-Phenotype (%)” value [7]?
Answer: 2%

Question: And the “Population Mitotic Cells (%)” value [7]?
Answer: 42%

Question: And the “Population Normal (%)” value [7]?
Answer: 98%

Question: And the “Population Pyknosed Nuclei (%)” value [7]?
Answer: 16%

Question: And the “Population Tubulin-Different-Phenotype (%)” value [7]?
Answer: 24%

Question: What about the “Total Cell Count” value [7] of the same compound?
Answer: 130

Question: What about the “Population Apoptotic (%)” value [8] of the same compound?
Answer: 31%

Question: What about the “Population Fragmented Nuclei (%)” value [8] of the same compound?
Answer: 22%

Question: And the “Population Healthy Nuclei (%)” value [8]?
Answer: 55%

Question: And the “Population Hoechst High Intensity Objects (%)” value [8]?
Answer: 7%

Question: And the “Population Membrane Permeable-Phenotype (%)” value [8]?
Answer: 5%

Question: And the “Population Mitochondria Different-Phenotype (%)” value [8]?
Answer: 5%

Question: What about the “Population Mitotic Cells (%)” value [8] of the same compound?
Answer: 68%

Question: What about the “Population Normal (%)” value [8] of the same compound?
Answer: 92%

Question: And the “Population Pyknosed Nuclei (%)” value [8]?
Answer: 21%

Question: And the “Population Tubulin-Different-Phenotype (%)” value [8]?
Answer: 52%

Question: What about the “Total Cell Count” value [8] of the same compound?
Answer: 146

Question: And the “Population Apoptotic (%)” value [9]?
Answer: 65%

Question: What about the “Population Fragmented Nuclei (%)” value [9] of the same compound?
Answer: 16%

Question: What about the “Population Healthy Nuclei (%)” value [9] of the same compound?
Answer: 67%

Question: What about the “Population Hoechst High Intensity Objects (%)” value [9] of the same compound?
Answer: 5%

Question: And the “Population Membrane Permeable-Phenotype (%)” value [9]?
Answer: 0%

Question: What about the “Population Mitochondria Different-Phenotype (%)” value [9] of the same compound?
Answer: 4%

Question: And the “Population Mitotic Cells (%)” value [9]?
Answer: 35%

Question: And the “Population Normal (%)” value [9]?
Answer: 94%

Question: What about the “Population Pyknosed Nuclei (%)” value [9] of the same compound?
Answer: 16%

Question: And the “Population Tubulin-Different-Phenotype (%)” value [9]?
Answer: 16%

Question: And the “Total Cell Count” value [9]?
Answer: 132

Question: What about the “Population Apoptotic (%)” value [10] of the same compound?
Answer: 63%

Question: What about the “Population Fragmented Nuclei (%)” value [10] of the same compound?
Answer: 39%

Question: What about the “Population Healthy Nuclei (%)” value [10] of the same compound?
Answer: 47%

Question: What about the “Population Hoechst High Intensity Objects (%)” value [10] of the same compound?
Answer: 6%

Question: And the “Population Membrane Permeable-Phenotype (%)” value [10]?
Answer: 4%

Question: What about the “Population Mitochondria Different-Phenotype (%)” value [10] of the same compound?
Answer: 8%

Question: What about the “Population Mitotic Cells (%)” value [10] of the same compound?
Answer: 36%

Question: What about the “Population Normal (%)” value [10] of the same compound?
Answer: 93%

Question: What about the “Population Pyknosed Nuclei (%)” value [10] of the same compound?
Answer: 12%

Question: What about the “Population Tubulin-Different-Phenotype (%)” value [10] of the same compound?
Answer: 47%

Question: What about the “Total Cell Count” value [10] of the same compound?
Answer: 157

Question: What about the “Population Apoptotic (%)” value [11] of the same compound?
Answer: 73%

Question: What about the “Population Fragmented Nuclei (%)” value [11] of the same compound?
Answer: 22%

Question: And the “Population Healthy Nuclei (%)” value [11]?
Answer: 62%

Question: What about the “Population Hoechst High Intensity Objects (%)” value [11] of the same compound?
Answer: 2%

Question: What about the “Population Membrane Permeable-Phenotype (%)” value [11] of the same compound?
Answer: 0%

Question: And the “Population Mitochondria Different-Phenotype (%)” value [11]?
Answer: 3%

Question: What about the “Population Mitotic Cells (%)” value [11] of the same compound?
Answer: 26%

Question: What about the “Population Normal (%)” value [11] of the same compound?
Answer: 97%

Question: And the “Population Pyknosed Nuclei (%)” value [11]?
Answer: 14%

Question: What about the “Population Tubulin-Different-Phenotype (%)” value [11] of the same compound?
Answer: 29%

Question: And the “Total Cell Count” value [11]?
Answer: 132

Question: What about the “Population Apoptotic (%)” value [12] of the same compound?
Answer: 58%

Question: And the “Population Fragmented Nuclei (%)” value [12]?
Answer: 32%

Question: And the “Population Healthy Nuclei (%)” value [12]?
Answer: 53%

Question: What about the “Population Membrane Permeable-Phenotype (%)” value [12] of the same compound?
Answer: 3%

Question: What about the “Population Mitochondria Different-Phenotype (%)” value [12] of the same compound?
Answer: 2%

Question: What about the “Population Mitotic Cells (%)” value [12] of the same compound?
Answer: 41%

Question: And the “Population Tubulin-Different-Phenotype (%)” value [12]?
Answer: 52%

Question: What about the “Total Cell Count” value [12] of the same compound?
Answer: 171

From ChEMBL document CHEMBL5058577, “EUbOPEN Chemogenomics Library 2 (Multiplex)” (2022)
